Data from ChEMBL document CHEMBL4376826 (J Med Chem, 2020).
Converted amounts (≈) assume the structure as drawn.

How the values were obtained:
[1] = Drug level in beta-naphthoflavone/phenobarbital-induced rat liver S9 fraction treated with 100 ug/ml Ezutromid-1 assessed as compound formation in presence of NADPH measured after 4 hrs by UV-Vis spectroscopy; assay type: ADME, subcellular; conditions: s9, 4 h
[2] = Retention time in beta-naphthoflavone/phenobarbital-induced rat liver S9 fraction at 100 ug/ml in presence of NADPH by LC-MS/MS analysis; assay type: ADME, subcellular
[3] = Retention time in human plasma by LC-MS/MS analysis; assay type: ADME, cell-free
[4] = Lipophilicity, logD of the compound at pH 7.4; assay type: physicochemical; conditions: buffer
[5] = Kinetic aqueous solubility of the compound; assay type: physicochemical; conditions: buffer; read-out: Kinetic_solubility
[6] = Permeability at pH 7.4 by PAMPA; assay type: ADME; conditions: read-out: permeability
[7] = Protein binding in mouse plasma assessed as bound fraction; assay type: ADME, cell-free; conditions: read-out: PPB (converted)
Procedure, shortened: (§1)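 Binding measured in 100% plasma; reported as fraction bound.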

[8] = Protein binding in human plasma assessed as bound fraction; assay type: ADME, cell-free; conditions: read-out: PPB (converted); procedure, shortened: as §1
[9] = Half life in mouse liver S9 fraction; assay type: ADME, subcellular
Procedure, shortened: (§2)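 Metabolic stability of the dihydrodiols measured in vitro with mouse and human liver S9 fractions and with mouse and human hepatocytes; half-life from substrate depletion.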

[10] = Half life in mouse hepatocytes; assay type: ADME, cell-based, Hepatocyte; procedure, shortened: as §2
[11] = target: UDP-glucuronosyltransferase 1A4 (Homo sapiens, UniProt P22310); experiment: Drug metabolism assessed as human UGT1A4-mediated metabolism by measuring intrinsic clearance; assay type: ADME; conditions: recombinant enzyme
UDP-glucuronosyltransferase 1A4, sequence (P22310 whole entry): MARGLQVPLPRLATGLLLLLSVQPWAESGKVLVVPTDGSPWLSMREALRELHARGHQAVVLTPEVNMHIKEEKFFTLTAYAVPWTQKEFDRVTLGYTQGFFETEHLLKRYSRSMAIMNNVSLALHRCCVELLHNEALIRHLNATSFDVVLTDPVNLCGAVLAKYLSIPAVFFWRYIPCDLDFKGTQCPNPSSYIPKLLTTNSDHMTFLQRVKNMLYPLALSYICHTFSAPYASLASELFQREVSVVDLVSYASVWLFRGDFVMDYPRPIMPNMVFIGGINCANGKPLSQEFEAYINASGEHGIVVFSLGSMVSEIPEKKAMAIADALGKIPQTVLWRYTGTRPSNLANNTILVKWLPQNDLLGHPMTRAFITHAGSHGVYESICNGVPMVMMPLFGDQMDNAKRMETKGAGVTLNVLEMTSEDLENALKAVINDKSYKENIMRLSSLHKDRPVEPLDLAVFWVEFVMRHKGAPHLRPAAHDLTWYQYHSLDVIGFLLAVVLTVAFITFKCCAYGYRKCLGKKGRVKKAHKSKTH

[12] = Half life in human liver S9 fraction; assay type: ADME, subcellular; procedure, shortened: as §2
[13] = Half life in human hepatocytes; assay type: ADME, cell-based, Hepatocyte; procedure, shortened: as §2
[14] = Intrinsic clearance in mouse liver S9 fraction; assay type: ADME, subcellular; conditions: read-out: CLH
[15] = Intrinsic clearance in mouse hepatocytes; assay type: ADME, cell-based, Hepatocyte
[16] = Intrinsic clearance in human liver S9 fraction; assay type: ADME, subcellular; conditions: read-out: CLH
[17] = Intrinsic clearance in human hepatocytes; assay type: ADME, cell-based, Hepatocyte
[18] = test system: UDP-glucuronosyltransferases (UGTs); experiment: Drug metabolism assessed as human UGT-mediated metabolism by measuring intrinsic clearance; assay type: ADME, protein assay
[19] = target: UGT1A9 (Homo sapiens, UniProt O60656); experiment: Inhibition of human UGT1A9 assessed as residual enzyme activity at 10 uM relative to control; assay type: ADME; conditions: read-out: Activity
UGT1A9, sequence (O60656 whole entry): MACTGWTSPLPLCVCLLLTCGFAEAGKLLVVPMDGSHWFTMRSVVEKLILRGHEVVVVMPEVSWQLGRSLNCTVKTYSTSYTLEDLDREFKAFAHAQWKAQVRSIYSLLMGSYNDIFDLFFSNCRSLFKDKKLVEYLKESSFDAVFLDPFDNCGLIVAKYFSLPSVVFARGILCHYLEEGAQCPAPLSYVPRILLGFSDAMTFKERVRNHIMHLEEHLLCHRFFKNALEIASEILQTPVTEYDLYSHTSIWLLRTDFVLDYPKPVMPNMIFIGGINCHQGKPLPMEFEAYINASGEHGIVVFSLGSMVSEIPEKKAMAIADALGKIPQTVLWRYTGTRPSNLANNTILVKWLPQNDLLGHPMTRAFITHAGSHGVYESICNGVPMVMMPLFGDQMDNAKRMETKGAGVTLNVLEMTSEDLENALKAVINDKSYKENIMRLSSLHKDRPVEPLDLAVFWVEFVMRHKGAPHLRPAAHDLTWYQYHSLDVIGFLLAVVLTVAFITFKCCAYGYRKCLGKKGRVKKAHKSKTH

[20] = target: UGT1A3 (Homo sapiens, UniProt P35503); experiment: Inhibition of human UGT1A3 assessed as residual enzyme activity at 10 uM relative to control; assay type: ADME; conditions: read-out: Activity
UGT1A3, sequence (P35503 whole entry): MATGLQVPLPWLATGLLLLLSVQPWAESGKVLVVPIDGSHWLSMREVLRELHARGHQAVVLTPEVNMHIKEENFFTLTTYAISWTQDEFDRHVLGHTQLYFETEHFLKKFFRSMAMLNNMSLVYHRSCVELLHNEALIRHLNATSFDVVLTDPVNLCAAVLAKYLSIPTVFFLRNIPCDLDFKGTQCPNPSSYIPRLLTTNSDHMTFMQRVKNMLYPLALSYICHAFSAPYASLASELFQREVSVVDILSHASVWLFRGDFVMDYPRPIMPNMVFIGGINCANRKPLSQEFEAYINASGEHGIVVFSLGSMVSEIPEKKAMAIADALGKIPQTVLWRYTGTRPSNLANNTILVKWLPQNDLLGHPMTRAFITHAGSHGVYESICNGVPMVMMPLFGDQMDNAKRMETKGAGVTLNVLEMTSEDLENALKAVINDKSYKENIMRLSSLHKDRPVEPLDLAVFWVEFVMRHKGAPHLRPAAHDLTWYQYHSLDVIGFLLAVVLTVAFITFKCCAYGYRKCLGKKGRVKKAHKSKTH

[21] = target: UGT1A4 (Homo sapiens, UniProt P22310); experiment: Inhibition of human UGT1A4 assessed as residual enzyme activity at 10 uM relative to control; assay type: ADME; conditions: read-out: Activity
UGT1A4, sequence (P22310 whole entry): as the sequence (P22310 whole entry) above

[22] = target: Broad substrate specificity ATP-binding cassette transporter ABCG2 (Homo sapiens, UniProt Q9UNQ0); experiment: Inhibition of BCRP (unknown origin); assay type: ADME
Broad substrate specificity ATP-binding cassette transporter ABCG2, sequence (Q9UNQ0 whole entry): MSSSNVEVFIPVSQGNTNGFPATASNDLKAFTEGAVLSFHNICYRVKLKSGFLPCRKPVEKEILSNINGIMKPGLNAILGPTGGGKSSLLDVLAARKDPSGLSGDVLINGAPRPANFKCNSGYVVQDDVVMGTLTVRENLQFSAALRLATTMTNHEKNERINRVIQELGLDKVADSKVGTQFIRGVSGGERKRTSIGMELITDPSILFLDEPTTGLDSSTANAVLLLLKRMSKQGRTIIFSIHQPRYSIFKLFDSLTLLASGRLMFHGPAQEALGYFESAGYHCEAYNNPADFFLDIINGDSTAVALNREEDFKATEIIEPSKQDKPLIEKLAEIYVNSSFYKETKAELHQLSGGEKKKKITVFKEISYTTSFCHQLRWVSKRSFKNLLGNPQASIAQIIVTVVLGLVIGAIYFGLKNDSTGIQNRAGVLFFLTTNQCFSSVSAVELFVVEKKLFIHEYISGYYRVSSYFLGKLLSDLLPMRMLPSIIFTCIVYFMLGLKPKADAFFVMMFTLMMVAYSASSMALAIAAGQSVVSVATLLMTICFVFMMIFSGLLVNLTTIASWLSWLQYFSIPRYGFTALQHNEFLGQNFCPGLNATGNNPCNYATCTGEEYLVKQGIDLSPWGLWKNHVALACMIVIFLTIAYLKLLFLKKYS

[23] = target: Solute carrier organic anion transporter family member 1B1 (Homo sapiens, UniProt Q9Y6L6); experiment: Inhibition of OATP1B1 (unknown origin); assay type: ADME
Solute carrier organic anion transporter family member 1B1, sequence (Q9Y6L6 whole entry): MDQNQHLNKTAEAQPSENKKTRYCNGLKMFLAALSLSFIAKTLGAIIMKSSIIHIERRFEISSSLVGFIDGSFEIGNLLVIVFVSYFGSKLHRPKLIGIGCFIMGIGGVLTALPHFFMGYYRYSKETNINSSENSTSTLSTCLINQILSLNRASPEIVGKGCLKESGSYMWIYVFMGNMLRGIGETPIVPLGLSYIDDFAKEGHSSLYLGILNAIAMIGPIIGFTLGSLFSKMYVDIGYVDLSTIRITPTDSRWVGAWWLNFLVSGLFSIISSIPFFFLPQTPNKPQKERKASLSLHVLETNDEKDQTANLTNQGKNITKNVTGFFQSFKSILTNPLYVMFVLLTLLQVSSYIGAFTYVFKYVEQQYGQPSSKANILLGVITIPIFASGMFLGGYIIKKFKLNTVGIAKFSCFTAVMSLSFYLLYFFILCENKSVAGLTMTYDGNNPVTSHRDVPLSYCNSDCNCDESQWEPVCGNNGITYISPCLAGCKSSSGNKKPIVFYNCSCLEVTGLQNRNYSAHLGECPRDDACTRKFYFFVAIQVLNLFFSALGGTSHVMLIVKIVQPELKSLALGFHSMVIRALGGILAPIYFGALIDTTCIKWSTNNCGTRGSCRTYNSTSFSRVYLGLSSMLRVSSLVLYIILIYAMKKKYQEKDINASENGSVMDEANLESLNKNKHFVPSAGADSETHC

[24] = target: Solute carrier organic anion transporter family member 1B3 (Homo sapiens, UniProt Q9NPD5); experiment: Inhibition of OATP1B3 (unknown origin); assay type: ADME
Solute carrier organic anion transporter family member 1B3, sequence (Q9NPD5 whole entry): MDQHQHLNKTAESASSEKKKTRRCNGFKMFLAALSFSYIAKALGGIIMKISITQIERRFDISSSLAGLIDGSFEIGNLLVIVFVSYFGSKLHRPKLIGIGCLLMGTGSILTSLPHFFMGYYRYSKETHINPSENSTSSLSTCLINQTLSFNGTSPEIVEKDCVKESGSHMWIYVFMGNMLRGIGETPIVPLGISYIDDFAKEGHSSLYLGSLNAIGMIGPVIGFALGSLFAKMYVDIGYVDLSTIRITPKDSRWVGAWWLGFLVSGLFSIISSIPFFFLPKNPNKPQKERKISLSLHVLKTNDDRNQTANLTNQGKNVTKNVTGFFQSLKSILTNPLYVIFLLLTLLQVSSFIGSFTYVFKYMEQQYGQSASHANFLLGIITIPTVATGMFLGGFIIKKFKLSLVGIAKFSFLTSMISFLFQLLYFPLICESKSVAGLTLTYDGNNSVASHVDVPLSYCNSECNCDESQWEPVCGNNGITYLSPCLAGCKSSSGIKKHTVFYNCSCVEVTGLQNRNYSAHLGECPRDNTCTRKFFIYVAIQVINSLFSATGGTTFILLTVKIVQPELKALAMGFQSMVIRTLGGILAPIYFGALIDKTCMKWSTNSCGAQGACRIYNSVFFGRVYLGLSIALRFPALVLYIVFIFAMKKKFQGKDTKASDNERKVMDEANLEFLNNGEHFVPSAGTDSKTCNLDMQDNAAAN

[25] = target: T1, Amine oxidase [flavin-containing] B (Homo sapiens, UniProt P27338); experiment: Inhibition of monoamino oxidase B (unknown origin) at 10 uM
T1 sequence (P27338 whole entry): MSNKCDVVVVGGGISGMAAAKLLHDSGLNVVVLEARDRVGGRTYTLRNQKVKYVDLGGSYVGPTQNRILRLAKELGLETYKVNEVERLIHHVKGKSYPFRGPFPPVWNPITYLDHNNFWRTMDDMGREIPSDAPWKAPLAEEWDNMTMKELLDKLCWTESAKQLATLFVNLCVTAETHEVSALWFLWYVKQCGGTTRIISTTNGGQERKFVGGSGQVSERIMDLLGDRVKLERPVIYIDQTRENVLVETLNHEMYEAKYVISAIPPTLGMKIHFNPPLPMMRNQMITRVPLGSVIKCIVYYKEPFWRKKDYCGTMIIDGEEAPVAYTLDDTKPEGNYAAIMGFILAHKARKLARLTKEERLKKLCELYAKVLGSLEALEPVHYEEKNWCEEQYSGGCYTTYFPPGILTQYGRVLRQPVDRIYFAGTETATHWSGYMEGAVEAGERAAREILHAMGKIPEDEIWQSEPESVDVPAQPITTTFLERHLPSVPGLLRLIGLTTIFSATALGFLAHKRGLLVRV

[26] = Inhibition of adenosine transporter (unknown origin) at 10 uM; assay type: ADME; conditions: human

Drug uptake [1]: Metabolite_Detected
Retention_time [2]: 9 min
Retention_time [3]: 8.9 min
logD [4]: 1.95
solubility kinetic [5]: 210 µM (≈ 78 µg/mL)
Papp [6]: 34.4 ×10⁻⁶ cm/s
fraction unbound [7]: 0.077
fraction unbound [8]: 0.128
half-life [9]: 1.87 h
half-life [10]: 2.38 h
CL [11]: < 2.9 µL/min/pmol
half-life [12]: > 2.3 h
half-life [13]: 2.37 h
microsomal CLint [14]: 13 µL/min/mg
CLH [15]: 5 µL/min/mg
microsomal CLint [16]: < 10 µL/min/mg
CLH [17]: 5 µL/min/mg
CL [18]: < 5.8 µL/min/pmol
activity at 10 µM [19]: 45%
activity at 10 µM [20]: 79%
activity at 10 µM [21]: 84%
inhibition (INH) [22]: Active
inhibition (INH) [23]: Active
inhibition (INH) [24]: Active
inhibition (INH) [25]: Not Active
inhibition (INH) [26]: Not Active
SMILES: CCS(=O)(=O)c1ccc2oc(-c3ccc4c(c3)[C@@H](O)[C@H](O)C=C4)nc2c1
